Activity calls are given as the source filed them. The calls are words filed in the database; no cut-off is given here.
Experiments:
Fusarium verticillioides = assay: Antimicrobial activity against Fusarium verticillioides NRRL 25457 at 250 ug/disk by standard agar diffusion assay; format: functional, organism-based
Aspergillus flavus = assay: Antimicrobial activity against Aspergillus flavus NRRL 6541 at 250 ug/disk by standard agar diffusion assay; format: functional, organism-based
Bacillus subtilis = assay: Antimicrobial activity against Bacillus subtilis ATCC 6051 at 200 ug/disk by standard agar diffusion assay; format: functional; settings: read-out: IZ
Procedure, shortened: (§1)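 Agar diffusion (disk) assay with 200 µg of compound applied per disk against the bacterial strain. The same panel at this loading also included Candida albicans ATCC 90029. Read-out was the zone of growth inhibition, recorded in mm.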

Staphylococcus aureus = assay: Antimicrobial activity against Staphylococcus aureus ATCC 29213 at 200 ug/disk by standard agar diffusion assay; format: functional; settings: read-out: IZ; procedure, shortened: as §1

| SMILES | Activity (Fusarium verticillioides) | Activity (Aspergillus flavus) | zone of inhibition at 200 µg/disc (Bacillus subtilis) | zone of inhibition at 200 µg/disc (Staphylococcus aureus) |
| --- | --- | --- | --- | --- |
| O=Cc1c(O)cccc1CCC(=O)O | inactive | inactive | 22 mm |  |
| CC(O)C(O)CC1OC(=O)c2c(O)cccc21 (centres undefined) | inactive | inactive |  |  |
| CC1(O)C(=O)C=Cc2c1ccc(O)c2CO (centres undefined) | inactive | inactive |  |  |
| CC(O)C(O)CC1OCc2c(O)cccc21 (mixture of isomers; 7a) | inactive | inactive |  |  |
| CC(O)C(O)CC1OCc2c(O)cccc21 (mixture of isomers; 7b) | inactive | inactive |  |  |
| O=C(O)CC1OCc2c(O)cccc21 (racemic) | inactive | inactive | 8 mm |  |
| O=C(O)CC1OC(=O)c2c(O)cccc21 (racemic) | inactive | inactive |  |  |
| COc1cc(O)c2c(c1)C(=O)[C@H]1C[C@](C)(O)[C@H](O)C[C@@H]1[C@H]2O (relative stereo) | inactive | inactive |  |  |
| COc1cc(O)c2c(c1)C(=O)C1=C(C2=O)[C@H](O)[C@@H](O)[C@@](C)(O)[C@@H]1O [ALTERSOLANOL A] | inactive | inactive | 33 mm | 31 mm |
| C[C@H]1O[C@@H]2O[C@H]1C=Cc1cccc(O)c12 [CLADOACETAL A] | inactive | inactive |  | 13 mm |
| COc1cc(O)c2c(c1)C(=O)c1cc(C)c(O)cc1C2=O [MACROSPORIN] | inactive | inactive | 23 mm | 20 mm |

From ChEMBL document CHEMBL1150593, “Biologically active polyketide metabolites from an undetermined fungicolous hyphomycete resembling Cladosporium” (2002)
